The entries come from a sample that favours hits as a whole.
INS promoter act – activators of insulin promoter-driven GFP, primary screen, imaging, TRM-6 cells, eGFP reporter, cell count; activation, % at 2 µM; AID 1296, 2008; actives 0.81% (n = 130,000); plate-scaled: unstimulated 0, stimulated control 100;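 active = activation at 2 µM above a set limit, confirmed on inspection of the cell images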;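 note: share of cells whose green reporter signal exceeds an intensity cutoff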
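material = TRM-6 human fetal islet cells, insulin promoter–eGFP reporter | input = 1,000 TRM-6 cells seeded per well | benchmarks = stimulated versus unstimulated wells as plate controls | measured by = automated fluorescence imaging of paraformaldehyde-fixed, Hoechst-counterstained cells, green channel | schedule = compound exposure 48 h, 37 °C | reagent = tamoxifen at 0.75 µM added at seeding for reporter induction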
An asterisk follows results filed as active; [ ] = remark or other dose.

SMILES	INS promoter act
N=c1n(Cc2ccccc2)c2ccccc2n1CC(O)c1ccco1 (stereo not given)	0
CCP(=O)(c1ccccc1)C(C)(C)O (stereo not given)	7
Clc1ccc(-c2noc(CCCOc3ccccc3)n2)cc1	8
CCOc1cc(C(=O)CCC(=O)OCC(=O)N2c3ccccc3NC(=O)C2(C)C)ccc1O	0
Cc1cc(C2(c3ccc(O)c(C)c3)C(=O)Nc3ccccc32)ccc1O	127*
O=C(OC1C2CCC1C1CN(CCc3ccccc3)CC12)c1ccccc1 (stereo not given)	0
CCC(C(=O)NC1CCCC1)N(C(=O)Cn1nnc(-c2ccc(C)o2)n1)c1cnc2ccccc2c1 (stereo not given)	160*
COc1ccccc1NS(=O)(=O)c1ccc(N/N=C(\C)C(C)C)c([N+](=O)[O-])c1	-9
N#CCCN(C(=O)COC(=O)c1ccc(CNS(=O)(=O)c2ccc(F)c(Cl)c2)cc1)c1ccc(F)cc1	-8
COc1ccc(CNC(=O)CN2C(=O)NC3(CCCCCC3)C2=O)cc1OC	244*
CC1=C(C(=O)Nc2cccnc2)C(c2cccnc2)n2ncnc2N1 (stereo not given)	-7
CCOc1ccc(C2Oc3nc(SC)nnc3-c3ccccc3N2C(C)=O)cc1OC (stereo not given)	100
Cc1ccc(NC(=O)CCC(=O)OCC(F)(F)C(F)F)cc1	81*
CC(=O)c1ccc(NC(=O)NCc2ccc(F)cc2)cc1	326*
CC(=O)c1ccc2c(c1)CC(C)C(=O)N2C (stereo not given)	-8
COc1cccc(NC(=O)C2C3C=CC4(O3)C2C(=O)N(C2CC2)C4C(=O)NC2CCCCC2C)c1 (stereo not given)	810*
COC(=O)Cn1c(=NC(=O)c2cc(OC)cc(OC)c2)sc2cc(OC)ccc21	-3
COc1ccc(CCC(=O)NCCCNC(=O)CCc2ccc(OC)cc2)cc1	-3
Cc1cccc(-c2nc(CS(=O)CC(=O)NCC3CCCO3)c(C)o2)c1 (stereo not given)	0
Cc1noc(C)c1CSc1ccccc1C(=O)Nc1nccs1	-9
CS(=O)(=O)N(CC(=O)N1CCCCCC1)Cc1ccc(Cl)cc1	-7
CC(C)N(C(=O)CN1C(=O)NC2(CCCCCC2)C1=O)C(C)C	4
CCCn1c(C)cc(C(=O)COc2ccc(-c3nnco3)cc2)c1C	0
CCCNC(=O)NC(=O)CSc1cccc(C(F)(F)F)c1	146
C(=C1/CCCC2=C1Nc1ncnn1C2c1ccccc1)/c1ccccc1 (stereo not given)	-73
SMILES	INS promoter act
CCOc1ccc(-c2nc(-c3ccccc3C)no2)cc1	0
Cc1cc(-n2nc(C)cc2C)nc(N)n1	-8
COc1ccc(N2C(=O)C(CC(N)=O)N(NC(=O)c3cccc(OC)c3)C2=S)cc1 (stereo not given)	0
N#Cc1c2c(c(=S)n(-c3ccccc3)c1N)CCCC2	273*
COc1ccc(NC(=O)C(C)N2C(=O)c3ccccc3C2=O)cc1S(=O)(=O)N1CCOCC1 (stereo not given)	0
c1ccc(Oc2ccc(-c3ccnc4nc(N5CCOCC5)nn34)cc2)cc1	-3
Cc1sc2ncnc(SCC(=O)N(C)C3CCS(=O)(=O)C3)c2c1C (stereo not given)	0
Cc1nn(C(C)c2n[nH]c(=S)n2-c2cccc(Cl)c2)c(C)c1[N+](=O)[O-] (stereo not given)	200
O=C(Cc1ccccc1F)OCC(=O)N1CCN(C(=O)c2ccco2)CC1	0
COc1cccc(NC(=O)c2cc(OC)c(OC)c(OC)c2Br)c1	0
CN(Cc1cccs1)CC(O)COCc1ccco1 (stereo not given)	-5
CS(=O)(=O)N1CCC(C(=O)N2CCN(c3ccccc3F)CC2)CC1	-6
COc1ccc(-c2c(C#N)c(N)nc3c2CCCC3)cc1OC	256
COc1ccccc1C/C(N)=N/O	0
CC(=O)Nc1ccc(NC(=O)Cn2cnc3c(nnn3Cc3ccc(F)cc3)c2=O)cc1	0
N/C(COc1ccccc1)=N\NC(=O)c1cccnc1Oc1ccccc1	-8
CCc1c(C)c(C#N)c2nc3ccccc3n2c1Cl	153
O=C(c1ccccn1)N1CC=C(c2ccccc2)CC1	6
Cc1nc2nc(COc3ccccc3)nn2c(C)c1Cl	456*
O=C(NNC(=O)C1CCN(Cc2ccccc2)CC1)c1cccc(Cl)c1	-3
COc1ccc(Cc2nnc(NC(=O)Cn3cnc4c3c(=O)n(C)c(=O)n4C)s2)cc1	235
CC(=O)Oc1ccc2oc(=O)c3c(c2c1)CCCN3C(=O)CN1CCOCC1	-7
COC(=O)c1nn(-c2ccc(C)cc2)c2nnc(Cc3ccccc3)c(=O)n12	-5
Cc1c(NC(=O)CN2CCN(c3ccc(F)cc3)CC2)c(=O)n(-c2ccccc2)n1C	0
CN1CCN(C(=O)c2ccc(N3CCCC3=O)cc2)CC1	0
SMILES	INS promoter act
Cc1ccccc1C(=O)OCCN1CCOCC1	8
Brc1ccc(CSc2nnc(-c3ccccn3)n2Cc2ccco2)cc1	0
COc1cccc(N2C(=O)C3C(C2=O)C2C=CC3C23CC3)c1 (stereo not given)	5
CCOC(=O)/C(C#N)=C\c1cccnc1	7
C=CCn1c(=O)c2ccccc2n2c(SCC(N)=O)nnc12	9
COc1ccccc1N(CC(=O)Nc1ccccc1C)S(C)(=O)=O	8
Cc1ccc(C(=O)CC(=O)c2cccc(F)c2)c(O)c1	-5
CCC(=O)c1c[nH]c(C(=O)NCCCn2ccnc2)c1	-4
CCN(CC)c1nc2c(s1)C(=O)CC(C)(C)C2	-3
COc1ccc(C2Nc3ccccc3C(=O)N2Cc2ccccc2)cc1CSc1ccccn1 (stereo not given)	7
CCOC(=O)C1=C(C)NC(C)=C(C(=O)OCC)C1C(=O)OCC(=O)NC(C)C	5
OC(COCc1ccco1)CN1CCN(C(c2ccccc2)c2ccccc2)CC1 (stereo not given)	129*
CCOC(=O)/C(=C/C=C1\Sc2cc(OCC)c(OCC)cc2N1CC)C(C)=O	669*[fluoresces]
O=C(CSc1nnc2n(C3CCCC3)c(=O)c3ccccc3n12)N1CCCCCC1	121*
Cc1ccc(N=C/C(C(=O)C(F)(F)F)=C(\O)c2ccco2)cc1Cl	3
N/C(=N\OC(=O)CCCOc1ccccc1)c1ccncc1	10
Cc1ccc(C)c(NC(=O)Cc2csc(-c3ccccc3)n2)c1	0
O=C(NN1C(=O)c2ccccc2NC1c1ccccn1)c1ccc([N+](=O)[O-])cc1 (stereo not given)	-3
C=CCc1ccc(OCCCCN2CC(C)CC(C)C2)c(OC)c1 (stereo not given)	-8
Cc1c(OCc2ccccc2)c(=O)ccn1Cc1ccc(F)cc1	2
COC(=O)c1cc2sccc2n1CC(=O)N1CCCc2ccccc21	193*
Cc1ccc(-c2nnn(CC(=O)N(CC(=O)NC(C)C)c3cnc4ccccc4c3)n2)o1	-71
COC(=O)c1cc(NC(=O)c2cccc(Cl)c2)c(=O)oc1/C=C/Nc1cc(C)cc(C)c1	809*
O=C(CCn1cnc2ccccc2c1=O)Nc1cccc(Cl)c1	9
CS(=O)(=O)N1CCC(C(=O)N2CCN(Cc3ccccc3)CC2)CC1	438*
COc1ccccc1NC(=O)CC1C(=O)NCCN1C(=O)Nc1ccccc1 (stereo not given)	0
COc1ccccc1C(=O)N/N=C(\C)c1ccc(NC(=O)C2CC2)cc1	0

Source: PubChem (Columbia University Molecular Screening Center)
